Test results from ChEMBL document CHEMBL3271971, “Antineoplastic and biochemical properties of arylsulfonylhydrazones of 2-formylpyridine N-oxide” (J Med Chem, 1976).

Experiments:
Mus musculus [1] = experiment: Toxicity in CD-1 mouse allografted with mouse EAC cells assessed as change in body weight at 40 mg/kg administered qd for 6 days (reference value: 26.8%); assay type: organism-based, Ehrlich; design: dose 40 mg/kg; settings: in vivo, 144 h
In short: (§1)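 Ascitic tumors were transplanted from a donor mouse bearing a 7-day tumor. Daily doses were given for six consecutive days. Percentage body-weight change from onset to termination of therapy served as the index of drug toxicity.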

Mus musculus [2] = experiment: Effect on protein synthesis in tumor of CD-1 mouse allografted with mouse S180A cells assessed as [14C]-leucine incorporation at 80 mg/kg, ip pretreated for 3 hrs followed by radiotracer-addition measured after 1 hr relative to control; assay type: functional; settings: route intraperitoneal
In short: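 Mice bearing 6-day Sarcoma 180 ascites implants received a single ip dose of 80 mg/kg. At the stated pretreatment time they were given ip tracer: 200 μg thymidine-3H, 200 μg uridine-3H or 125 μg DL-leucine-14C. After 1 h of incorporation, specific radioactivity of DNA, RNA or protein was read as % of control incorporation.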

Ehrlich [3] = experiment: Antineoplastic activity against mouse EAC cells allografted in CD-1 mouse assessed as average survival at 40 mg/kg administered qd for 6 days (reference value: 14.4 +/- 1.2 days); assay type: functional
In short: (§2)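 Ascitic tumours were transplanted from an appropriate donor mouse carrying a 7-day tumour growth. Drug was given at 10–60 mg/kg/day for six consecutive days. Sensitivity was judged by prolongation of survival time relative to untreated tumour-bearing controls. Mice were weighed throughout, and percentage weight change from onset to end of therapy indicated toxicity.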

Mus musculus [4] = experiment: Toxicity in BDF1 mouse allografted with mouse L1210 cells assessed as change in body weight at 40 mg/kg administered qd for 6 days (reference value: 13.6%); assay type: organism-based; design: dose 40 mg/kg; settings: in vivo, 144 h; in short: as §1
Ehrlich [5] = experiment: Antineoplastic activity against mouse EAC cells allografted in CD-1 mouse assessed as mouse survival at 60 mg/kg administered qd for 6 days measured for 50 days relative to control; assay type: functional; in short: as §2
Mus musculus [6] = experiment: Toxicity in C3H mouse allografted with mouse Hepa129 cells assessed as change in body weight at 40 mg/kg administered qd for 6 days (reference value: 13.5%); assay type: organism-based; design: dose 40 mg/kg; settings: in vivo, 144 h; in short: as §1

Cc1ccc(S(=O)(=O)N/N=C/c2cccc[n+]2[O-])cc1 showed an Activity (Mus musculus [1]) of -3.3%, an Activity (Mus musculus [2]) of 70% and a Survival (Ehrlich [3]) of 47 days. It also gave an Activity (Mus musculus [4]) of 2.8%, a survival at 60 mg/kg (Ehrlich [5]) of 40% and an Activity (Mus musculus [6]) of 2.3%.
